Screening results (PubChem)
Sampled rows, rich in hits. Any-hit rate of the full collection: about 2.4%.
HTR5A inv ctr: HTR5A inverse agonists in luminescence cell assay, primary screen, counter-screen for OPRM1-OPRD1 heterodimer inverse agonist project, full-deck HTS; HTR5A cell line, inverse agonism; inhibition, % at 9.3 µM; hit rate 0.083% among 340,000; AID 504634, 2011; in the data active = inhibition mostly above about 23%, no sharp cut-off; inactive = mostly below about 18%;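 also: 0% = cells with DMSO and 100% = no-cell wells with DMSO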
OPRM1-OPRD1 ag: agonists of OPRM1-OPRD1 heterodimerization, primary screen, cell-based, luminescence. Mu-type opioid receptor (Homo sapiens) + Delta-type opioid receptor (Homo sapiens), …. cells. activation, % at 9.3 µM. hit rate 0.3% among 340,000; in the data active = activation above about 18%;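 also: 0% = vehicle-treated cells and 100% = reference agonist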
OPRM1-OPRD1 inv: inverse agonists of MOR-DOR heterodimerization, primary screen, cell-based, luminescence. Mu-type opioid receptor (Homo sapiens) + Delta-type opioid receptor (Homo sapiens), …. cell-based MOR-DOR heterodimer luminescence, inverse agonism. inhibition, % at 9.3 µM. hit rate 0.21% among 340,000; in the data active = inhibition above about 22%, passing the limit was not always enough;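 also: 0% = cells with DMSO and 100% = wells without cells with DMSO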
MC4R antag cAMP: MC4R antagonists of cAMP signaling, primary screen, cell-based, TR-FRET, antagonist arm of biased-ligand search; Melanocortin receptor 4 (Homo sapiens), P32245; MC4R-expressing cells, MTII-stimulated cAMP, LANCE TR-FRET; inhibition, % at 6.5 µM; hit rate 0.48% among 360,000;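 active = inhibition above its plate's cutoff, the mean of tested wells on that plate plus 3 SD, cut at about 29% in these data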;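 also: 0% = Melanotan II alone and 100% = Melanotan II plus saturating MCL0020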
Target sequence (P32245 whole entry, looked up): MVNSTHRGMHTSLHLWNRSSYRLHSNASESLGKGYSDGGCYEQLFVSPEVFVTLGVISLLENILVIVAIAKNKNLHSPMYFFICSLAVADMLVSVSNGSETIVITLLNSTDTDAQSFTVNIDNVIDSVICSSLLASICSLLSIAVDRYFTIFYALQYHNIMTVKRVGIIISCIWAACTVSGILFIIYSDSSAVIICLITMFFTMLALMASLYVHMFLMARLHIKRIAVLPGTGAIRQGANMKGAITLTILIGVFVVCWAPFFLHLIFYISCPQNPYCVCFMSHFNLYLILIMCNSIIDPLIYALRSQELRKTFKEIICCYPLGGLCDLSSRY
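Material – human MC4R-expressing U2OS cells · Repeats – no replicates · Detection – TR-FRET with Eu-cAMP and labeled anti-cAMP, 671 nm · Times – compound 30 min, challenge 1 h, detection 1 h · Compound – single nominal compound dose of 6.5 µM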
MC4R barr agon: MC4R agonists recruiting beta-arrestin, primary screen, cell-based, luminescence, agonist arm of biased-ligand search. Melanocortin receptor 4 (Homo sapiens), P32245. U2OS MC4R beta-arrestin complementation; percent of melanotan II response, DMSO zero. activation, % at 8.9 µM. hit rate 0.98% among 360,000. AID 540308, 2011;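 active = activation above a per-plate cutoff, the mean activation of sample wells on that plate plus 3 SD, cut at about 8% in these data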
HTR5A ag: HTR5A agonists in luminescence cell assay, primary screen, counter-screen for OPRM1-OPRD1 heterodimer agonist project, full-deck HTS | 5-hydroxytryptamine receptor 5A (Homo sapiens), P47898 | cell-based | activation, % at 9.3 µM | hit rate 0.61% among 340,000; in the data active = activation mostly above about 9.5%, no sharp cut-off; inactive = mostly below about 7.6%;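 also: 0% = cells with vehicle only and 100% = reference agonist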
cAMP nonselect: nonselective cAMP signaling inhibitors, parental cells, counter-screen for MC4R biased antagonist project, cell-based, TR-FRET, U2OS, forskolin, triplicate; LANCE TR-FRET; inhibition, % at 6.5 µM; hit rate 26% among 1,600; shares compounds with MC4R antag cAMP;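 active = mean inhibition over triplicates above the low-control well mean plus 3 SD, set per campaign, cut at about 13% in these data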;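 also: signal is single emission at 671 nm which falls as cellular cAMP rises; 0% = forskolin-stimulated wells and 100% = buffer without forskolin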
MC4R antag conf: MC4R cAMP antagonists, retest, confirmation, cell-based, TR-FRET | MC4R-expressing cells, MTII-stimulated cAMP | inhibition, % at 6.5 µM | hit rate 27% among 1,600 | shares compounds with MC4R antag cAMP; in the data active = inhibition above about 29%;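 also: 0% = agonist stimulated wells alone and 100% = agonist stimulated wells plus saturating reference antagonist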
An asterisk follows results filed as active; . = no result given.

SMILES	HTR5A inv ctr	OPRM1-OPRD1 ag	OPRM1-OPRD1 inv	MC4R antag cAMP	MC4R barr agon	HTR5A ag	cAMP nonselect	MC4R antag conf
CCOc1ccccc1-n1nnnc1SCC(=O)N(C)C1CCS(=O)(=O)C1 (stereo unspecified)	.	.	.	2	-2	.	.	.
CC(=O)N1CCN(c2cc(-c3ccccc3)nc3cc(-c4cccc(Cl)c4)nn23)CC1	.	.	.	41*	5	.	1	8
CCOc1cc(/C=N/NC(=O)CCc2n[nH]c(=O)[nH]c2=O)ccc1O	12	0	-3	-1	0	-4	.	.
CC(NC(=O)Cn1ncc(Cl)c(Cl)c1=O)C12CC3CC(CC(C3)C1)C2 (stereo unspecified)	-27	-6	30	81*	-2	-2	32*	46*
COc1ccc(-c2ccc(SCC(=O)N3CCOCC3)nn2)cc1OC	2	-1	8	-2	-1	0	.	.
Cc1ccc(S(=O)(=O)C=CS(=O)(=O)c2ccc(C)cc2)cc1	.	.	.	42*	-5	.	9	-4
CCN(CC)S(=O)(=O)c1cc(C(=O)Nc2nncs2)c(Cl)cc1Cl	-30	-1	3	43*	-2	6	17*	43*
Cc1cc(NC(=O)C(C)SCC(=O)N(Cc2ccccc2)c2ccccc2)no1 (stereo unspecified)	12	-2	11	1	0	-5	.	.
Cc1ccc(-c2noc(CCCC(=O)N3CCOCC3)n2)cc1	-12	-2	11	7	0	5	.	.
COc1ccc(C(=O)NC(=S)Nc2ccc3oc(=O)ccc3c2)cc1[N+](=O)[O-]	13	-2	12	4	-3	-2	.	.
CCn1c(=O)cc(OCC(=O)Nc2cc(C)ccn2)c2ccccc21	-6	0	1	3	0	1	.	.
CCN1CCN(C(c2cccs2)C(C)NS(=O)(=O)c2ccc(C)cc2)CC1 (stereo unspecified)	-3	0	-3	30*	-2	3	1	-8
CCOC(=O)c1c(N/N=C/c2ccncc2)n[nH]c1C	0	1	-4	-6	-3	0	.	.
COc1ccc(C2/C=C\CNCC(=O)N2Cc2ccc(F)cc2)cc1 (stereo unspecified)	9	-2	13	3	0	5	.	.
O=C(O)C1C2CCC(C2)C1C(=O)Nc1cccc([N+](=O)[O-])c1 (stereo unspecified)	-7	-2	11	29*	-2	2	-8	-20
CCOC(=O)C1CCCN(S(=O)(=O)c2cc3c4c(c2)CCC(=O)N4CCC3)C1 (stereo unspecified)	-10	0	3	2	-1	3	.	.
O=C(COC(=O)c1ccc(Cl)c([N+](=O)[O-])c1)Nc1ccccc1OC(F)F	13	2	-8	34*	-2	-5	21*	47*
CCC(OC(=O)c1ccc(S(C)(=O)=O)c([N+](=O)[O-])c1)C(=O)NC1C2CC3CC(C2)CC1C3 (stereo unspecified)	.	.	.	60*	-2	.	-9	12
Cc1ccccc1NC(=O)CC1S/C(=N/c2nccs2)N(C)C1=O (stereo unspecified)	16	-1	5	11	1	2	.	.
CC1(C(=O)Nc2ccc(F)cc2F)CCN1C(=O)CCC1CCCC1 (stereo unspecified)	.	.	.	13	4	.	.	.
Cc1ccc(S(=O)(=O)NCC(=O)OCc2nnc(-c3ccccc3)o2)cc1	-16	-2	13	30*	-2	-1	13	20
COc1ccc(-c2cc(C(=O)N(C)CC(=O)Nc3ccccc3C(F)(F)F)c3ccccc3n2)cc1OC	-16	4	-18	31*	-1	6	2	12
Cc1ccc2c(c1)NC(=O)CC(c1ccccc1)=N2	4	-3	19	3	-2	-2	.	.
O=C(Nc1ccccc1C(=O)N1CCCC1)c1ccc(Cl)c([N+](=O)[O-])c1	-1	2	-17	36*	2	0	5	25
O=C(NCCc1csc(-c2ccccc2)n1)c1c(F)cccc1Cl	-8	0	-1	31*	-2	3	-2	0
SMILES	HTR5A inv ctr	OPRM1-OPRD1 ag	OPRM1-OPRD1 inv	MC4R antag cAMP	MC4R barr agon	HTR5A ag	cAMP nonselect	MC4R antag conf
Cc1ccc(NC(=O)CCNS(=O)(=O)c2cccc3nsnc23)cc1F	3	0	-2	7	0	-1	.	.
NS(=O)(=O)c1ccc(N2N=C(c3ccccc3)CC2c2ccc(Br)cc2)cc1 (stereo unspecified)	.	.	.	37*	5	.	-13	-16
COc1ccc(C(=O)/C(=C\c2ccco2)N2C=CC=CC2=C(C#N)C#N)cc1	7	-5	33*	33*	-2	-3	12	36*
COc1ccc(C(C)=O)cc1CN1C(=O)NC2(CCCCCCC2)C1=O	5	-1	6	13	-3	-2	.	.
CC(C)(C)C(O)(CC#CCN1CCCC1)c1ccccc1 (stereo unspecified)	-13	0	3	0	0	-1	.	.
Cc1cc2oc3ccc(NCCCN4CCOCC4)cc3c(=O)c2cc1C	-23	0	1	-1	2	8	.	.
O=C1NC[C@@H](Cc2ccc(O)cc2)N(CCc2cccc3ccccc23)C1=O	22	-1	3	15	1	5	.	.
O=C(CSCc1ccc(Cl)cc1Cl)Nc1ccccc1C(=O)Nc1ccc(C(=O)O)cc1	-10	-1	4	30*	2	3	-2	-2
O=C(CCN1Cc2ccccc2C1)c1ccc2c(c1)OCCO2	-19	-1	5	34*	-3	2	18*	31*
